This is an account of results in ChEMBL document CHEMBL1149884, “Investigating biological activity spectrum for novel quinoline analogues 2: hydroxyquinolinecarboxamides with photosynthesis-inhibiting activity” (Bioorg Med Chem, 2008).

Series [1] in a line: Lipophilicity, log K of the compound. The format is physicochemical. The method, boiled down:
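Isocratic RP-HPLC on end-capped C18 column, methanol as organic modifier. Retention times taken in minutes. Capacity factor K derived from them, and log K used as a lipophilicity index.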

The test system of series [2] is Spinacia oleracea. As to the kind of experiment: Herbicidal activity in Spinacia oleracea assessed as inhibition of photosynthetic electron transport by decrease in oxygen evolution. It is filed as functional. The method, boiled down: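 Spinach chloroplast PET measured as oxygen evolution in phosphate buffer (0.02 mol/L, pH 7.2) with sucrose 0.4 mol/L, MgCl₂ 0.005 mol/L, NaCl 0.015 mol/L. Chl 30 mg/L, halogen lamp irradiation (~100 W/m², 10 cm, water filter), 22 °C. IC50 = molar concentration giving 50% decrease in oxygen evolution vs untreated control.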

The subject of series [3] is Chlorella vulgaris. As to the kind of experiment: Herbicidal activity against Chlorella vulgaris Beij assessed as decrease in chlorophyll content after 7 days. It is filed as functional, organism-based. The following applies: for IC50: 168 h. In a few lines: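 C. vulgaris grown statically at room temperature (16 h light/8 h dark, 80 µmol/m² s PAR, pH 7.2), starting Chl 0.01 mg/L. Exposed 7 days to 100, 75, 50, 25, 8.3, 4.2, 0.83 µmol/L (DMSO ≤0.25%, matched DMSO controls). Chl read spectrophotometrically after methanol extraction. IC50 = 50% Chl decrease vs control, else mean % of control over 100–0.83 µmol/L ± SD.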

Active and inactive are the calls of the source. No cut-off for these calls is given here.

In general, IC50 refers to the concentration that inhibits the measured activity by half. With `Cc1ccc2ccc(C(=O)NC(C)c3ccc(F)cc3)c(O)c2n1` (stereo unspecified), in series [1], the “log K” value was determined as 0.372. Also, the result in series [2] was inactive. Moreover, the IC50 in series [3] was found to be 83.3 µM.

In the case of `Cc1ccc2ccc(C(=O)NCCCCc3ccccc3)c(O)c2n1`, the “log K” value in series [1] stood at 0.5075. Besides, the outcome in series [2] was inactive. In addition, the IC50 in series [3] was 8.5 µM.

Turning to `Cc1ccc2c(O)c(C(=O)Nc3ccc4c(O)c(C(=O)O)cc([N+](=O)[O-])c4n3)ccc2n1`, the “log K” value in series [1] was determined as 0.4072. For the same compound, in series [2], the IC50 stood at 114 µM.

For `Cc1ccc2ccc(C(=O)NCCc3ccccc3)c(O)c2n1`, in series [1], the “log K” value was determined as 0.2404. The result in series [2] was inactive.

`Cc1ccc(CNC(=O)c2ccc3ccc(C)nc3c2O)cc1`: the “log K” value in series [1] came out at 0.3793. For the same compound, the result in series [2] was inactive. Further, in series [3], the IC50 was 7.2 µM.

Consider `Cc1ccc2c(O)c(C(=O)NCCCCc3ccccc3)ccc2n1`, for which, in series [1], the “log K” value stood at 0.4173. In addition, the IC50 came out at 7.2 µM in series [2] and 10.9 µM in series [3].

As to `Cc1ccc2ccc(C(=O)NCc3ccc(F)cc3)c(O)c2n1`, in series [1], the “log K” value came to 0.3389. For the same compound, in series [2], the result was inactive. Moreover, the IC50 in series [3] stood at 158 µM.

Turning to `CN(C)C(=O)Nc1ccc(Cl)c(Cl)c1` [DCMU], in series [2], the IC50 came to 1.9 µM.

Regarding `Cc1ccc2c(O)c(C(=O)NC(=O)NC(=O)c3ccc4nc(C)ccc4c3O)ccc2n1`, the “log K” value in series [1] was found to be 0.612. Besides, the half-maximal inhibitory concentration (IC50) in series [2] is 833 µM; in series [3], 5.5 µM.

Consider `Cc1ccc2c(O)c(C(=O)NCCc3ccc(O)cc3)ccc2n1`, for which the “log K” value in series [1] turned out to be 0.3775. The IC50 in series [2] came out at 16 µM.

For `Cc1ccc2ccc(C(=O)NCCCNC(=O)c3ccc4ccc(C)nc4c3O)c(O)c2n1`, the “log K” value in series [1] is recorded as 0.1168. Further, in series [2], the outcome was inactive. The IC50 in series [3] was found to be 149 µM.

Consider `Cc1ccc2c([N+](=O)[O-])cc(C(=O)NCc3ccccc3)c(O)c2n1`, for which the “log K” value in series [1] came out at 0.4021. In series [2], the IC50 is 32 µM. For the same compound, the result in series [3] was inactive.

Turning to `Cc1ccc2ccc(C(=O)NNC(=O)c3ccccc3O)c(O)c2n1`, the “log K” value in series [1] (octanol/water) is recorded as 0.6361. Besides, the result in series [2] and in series [3] was inactive.

As for `Cc1ccc2c(O)c(C(=O)Nc3ccc(Cl)cc3)ccc2n1`, the “log K” value in series [1] is given as 0.3812. For the same compound, the IC50 in series [2] was found to be 265 µM; in series [3], 23.8 µM.

For `COc1ccc(CNC(=O)c2cc([N+](=O)[O-])c3ccc(C)nc3c2O)cc1`, the “log K” value in series [1] stood at 0.4087. For the same compound, in series [2], the IC50 worked out at 137 µM. Moreover, the result in series [3] was inactive.

On to `COc1ccc(CNC(=O)c2ccc3ccc(C)nc3c2O)cc1`, for which, in series [1], the “log K” value was found to be 0.2843. In addition, in series [2], the result was inactive. Further, in series [3], the IC50 worked out at 4.8 µM.

Consider `Cc1ccc(CNC(=O)c2cc([N+](=O)[O-])c3ccc(C)nc3c2O)cc1`, for which, in series [1], the “log K” value is recorded as 0.4304. Also, in series [2], the half-maximal inhibitory concentration (IC50) is 107 µM. In addition, the result in series [3] was inactive.

For `Cc1ccc2ccc(C(=O)NCCO)c(O)c2n1`, the “log K” value in series [1] stood at 0.2629. Also, the outcome in series [2] and in series [3] was inactive.

For `Cc1ccc2c(O)c(C(=O)NCCCNC(=O)c3ccc4nc(C)ccc4c3O)ccc2n1`, the “log K” value in series [1] is listed as 0.1203. The IC50 in series [2] turned out to be 819 µM; in series [3], 19.5 µM.

As for `Cc1ccc2ccc(C(=O)NCCc3ccc(F)cc3)c(O)c2n1`, in series [1], the “log K” value was found to be 0.3342. The outcome in series [2] was inactive. Further, the half-maximal inhibitory concentration (IC50) in series [3] turned out to be 15.9 µM.

On to `Cc1ccc(CNC(=O)c2ccc3nc(C)ccc3c2O)cc1`, for which the “log K” value in series [1] is 0.38. Also, the IC50 in series [2] amounted to 468 µM.

On to `Cc1ccc2ccc(C(=O)NCc3ccccc3)c(O)c2n1`, for which the “log K” value in series [1] amounted to 0.2812. The outcome in series [2] was inactive. Moreover, in series [3], the IC50 amounted to 17.2 µM.

For the compound `Cc1ccc2ccc(C(=O)NCCNC(=O)c3ccc4ccc(C)nc4c3O)c(O)c2n1`, the “log K” value in series [1] is on record as 0.1109. For the same compound, the outcome in series [2] was inactive. Further, the IC50 in series [3] stood at 93.7 µM.

In the case of `Cc1ccc2c([N+](=O)[O-])cc(C(=O)NC(C)c3ccc(F)cc3)c(O)c2n1` (stereo unspecified), the “log K” value in series [1] is given as 0.4283. The IC50 in series [2] came out at 8.7 µM; in series [3] it was 43.6 µM.

As to `Cc1ccc2c(O)c(C(=O)NC(C)c3ccc(F)cc3)ccc2n1` (stereo unspecified), the “log K” value in series [1] stood at 0.3663. The IC50 in series [2] was 426 µM.

For `Cc1ccc2c([N+](=O)[O-])cc(C(=O)NCc3ccc(F)cc3)c(O)c2n1`, the “log K” value in series [1] turned out to be 0.4136. For the same compound, the concentration for half-maximal inhibition (IC50) in series [2] came out at 95 µM. In addition, the outcome in series [3] was inactive.
